Consider two compounds from ChEMBL document CHEMBL4330069, “Boosting the efficacy of anti-MRSA β-lactam antibiotics via an easily accessible, non-cytotoxic and orally bioavailable FtsZ inhibitor” (Eur J Med Chem, 2019).

The MIC is the lowest concentration that inhibits growth of the organism.

Values after ≈ are worked out from the molar mass of the structure shown. Active and inactive are the calls of the source.

In assay [1] the test system is Staphylococcus aureus. The assay is described as follows: Antibacterial activity against multidrug-resistant Staphylococcus aureus isolate 1449 by broth microdilution assay. In kind it is functional. The method, boiled down: (§1)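 Broth microdilution MIC per CLSI guidelines against clinical MRSA isolates, for β-lactams and test compound alone and in combination. Compounds were dissolved in DMSO. Growth was read by eye, in duplicate. FIC index = FIC(compound) + FIC(drug); synergy defined as FIC index ≤0.5.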
Background: In broth dilution the organism is exposed to a series of concentrations in liquid medium.

Assay [2] relates to Staphylococcus aureus. The assay is described as follows: Antibacterial activity against multidrug-resistant Staphylococcus aureus isolate 3580 by broth microdilution assay. In kind it is functional. The method, boiled down:
as §1

Assay [3] has as its system Staphylococcus aureus. The assay is described as follows: Antibacterial activity against multidrug-resistant Staphylococcus aureus isolate 2516 by broth microdilution assay. In kind it is functional. In short, it runs like this:
as §1

Assay [4] has as its system Staphylococcus aureus. As to the kind of experiment: Antibacterial activity against multidrug-resistant Staphylococcus aureus isolate 774 by broth microdilution assay. The assay is classed as functional. The method, boiled down:
as §1

The test system of assay [5] is Staphylococcus aureus. As to the kind of experiment: Antibacterial activity against multidrug-resistant Staphylococcus aureus isolate 2490 by broth microdilution assay. In kind it is functional. In short, it runs like this: as §1
Assay [6] relates to Staphylococcus aureus. The assay is described as follows: Antibacterial activity against multidrug-resistant Staphylococcus aureus isolate 3589 by broth microdilution assay. The assay is classed as functional. The method, boiled down:
as §1

Assay [7] has as its system Staphylococcus aureus. As to the kind of experiment: Antibacterial activity against multidrug-resistant Staphylococcus aureus isolate 1749 by broth microdilution assay. In kind it is functional. The method, boiled down: as §1
The subject of assay [8] is Staphylococcus aureus. The assay is described as follows: Antibacterial activity against multidrug-resistant Staphylococcus aureus isolate 2728 by broth microdilution assay. The assay is classed as functional. In short, it runs like this:
as §1

Assay [9] deals with Staphylococcus aureus. The assay is described as follows: Antibacterial activity against multidrug-resistant Staphylococcus aureus isolate 2895 by broth microdilution assay. In kind it is functional. In short, it runs like this: as §1
Assay [10] concerns Staphylococcus aureus. As to the kind of experiment: Antibacterial activity against multidrug-resistant Staphylococcus aureus isolate 358 by broth microdilution assay. The assay is classed as functional. The method, boiled down: as §1
The subject of assay [11] is Staphylococcus aureus. As to the kind of experiment: Antibacterial activity against multidrug-resistant Staphylococcus aureus isolate 2973 by broth microdilution assay. In kind it is functional. In short, it runs like this:
as §1

For assay [12], the system named is Staphylococcus aureus. As to the kind of experiment: Antibacterial activity against multidrug-resistant Staphylococcus aureus isolate 1402 by broth microdilution assay. The assay is classed as functional. The method, boiled down: as §1
Assay [13] concerns Staphylococcus aureus. As to the kind of experiment: Antibacterial activity against multidrug-resistant Staphylococcus aureus isolate 1717 by broth microdilution assay. The assay is classed as functional. In short, it runs like this:
as §1

For assay [14], the system named is Staphylococcus aureus. The assay is described as follows: Antibacterial activity against multidrug-resistant Staphylococcus aureus isolate 2224 by broth microdilution assay. The assay is classed as functional. In short, it runs like this: as §1
Assay [15] deals with Staphylococcus aureus. As to the kind of experiment: Antibacterial activity against multidrug-resistant Staphylococcus aureus isolate 2901 by broth microdilution assay. The assay is classed as functional. The method, boiled down:
as §1

Assay [16] deals with Staphylococcus aureus. The assay is described as follows: Antibacterial activity against multidrug-resistant Staphylococcus aureus isolate 256 by broth microdilution assay. In kind it is functional. The method, boiled down:
as §1

Assay [17] has as its system Staphylococcus aureus. The assay is described as follows: Antibacterial activity against multidrug-resistant Staphylococcus aureus isolate 3267 by broth microdilution assay. In kind it is functional. The method, boiled down:
as §1

The subject of assay [18] is Staphylococcus aureus. As to the kind of experiment: Antibacterial activity against multidrug-resistant Staphylococcus aureus isolate 200 by broth microdilution assay. In kind it is functional. In short, it runs like this:
as §1

Assay [19] concerns Staphylococcus aureus. As to the kind of experiment: Antibacterial activity against multidrug-resistant Staphylococcus aureus isolate 1344 by broth microdilution assay. The assay is classed as functional. In short, it runs like this: as §1
The test system of assay [20] is Staphylococcus aureus. As to the kind of experiment: Antibacterial activity against multidrug-resistant Staphylococcus aureus isolate 757 by broth microdilution assay. The assay is classed as functional. In short, it runs like this:
as §1

Assay [21] has as its system Staphylococcus aureus. The assay is described as follows: Antibacterial activity against multidrug-resistant Staphylococcus aureus ATCC 43300 infected in BALB/C mouse assessed as mouse survival at 50 mg/kg, ip bid measured after 5 days. In kind it is functional, organism-based.
The test system of assay [22] is Staphylococcus aureus. As to the kind of experiment: Antibacterial activity against multidrug-resistant Staphylococcus aureus isolate 417 by broth microdilution assay. In kind it is functional. In short, it runs like this: as §1
Assay [23] concerns Staphylococcus aureus. The assay is described as follows: Antibacterial activity against multidrug-resistant Staphylococcus aureus isolate 231 by broth microdilution assay. The assay is classed as functional. The method, boiled down: as §1
In assay [24] the test system is Staphylococcus aureus. The assay is described as follows: Antibacterial activity against multidrug-resistant Staphylococcus aureus isolate 1136 by broth microdilution assay. In kind it is functional. In short, it runs like this: as §1
For assay [25], the system named is Staphylococcus aureus. The assay is described as follows: Antibacterial activity against multidrug-resistant Staphylococcus aureus isolate 2919 by broth microdilution assay. The assay is classed as functional. In short, it runs like this:
as §1

The subject of assay [26] is Staphylococcus aureus. As to the kind of experiment: Antibacterial activity against multidrug-resistant Staphylococcus aureus isolate 3332 by broth microdilution assay. The assay is classed as functional. In short, it runs like this: as §1
Assay [27] deals with Staphylococcus aureus. The assay is described as follows: Antibacterial activity against multidrug-resistant Staphylococcus aureus ATCC 43300 infected in BALB/C mouse assessed as mouse survival at 25 mg/kg, ip bid measured on day 4 post infection (reference value: 50%). In kind it is functional.
The subject of assay [28] is Staphylococcus aureus. As to the kind of experiment: Antibacterial activity against multidrug-resistant Staphylococcus aureus isolate 85 by broth microdilution assay. In kind it is functional. In short, it runs like this:
as §1

Assay [29] deals with Staphylococcus aureus. As to the kind of experiment: Antibacterial activity against multidrug-resistant Staphylococcus aureus isolate 3411 by broth microdilution assay. In kind it is functional. The method, boiled down: as §1
Assay [30] deals with Staphylococcus aureus. As to the kind of experiment: Antibacterial activity against multidrug-resistant Staphylococcus aureus isolate 254 by broth microdilution assay. The assay is classed as functional. The method, boiled down: as §1
The test system of assay [31] is Staphylococcus aureus. The assay is described as follows: Antibacterial activity against multidrug-resistant Staphylococcus aureus ATCC 43300 infected in BALB/C mouse assessed as mouse survival at 50 mg/kg, ip bid measured after 5 days relative to control. The assay is classed as functional.

In the case of `CO/N=C(\C(=O)N[C@@H]1C(=O)N2C(C(=O)O)=C(COC(N)=O)CS[C@H]12)c1ccco1` [CEFUROXIME], the MIC with Staphylococcus aureus [1] came out at 2 µg/mL (≈ 4.71 µM); in the assay on Staphylococcus aureus [2], 1020 µg/mL (≈ 2410 µM); against Staphylococcus aureus [3], 512 µg/mL (≈ 1210 µM); with Staphylococcus aureus [4], 1020 µg/mL (≈ 2410 µM); in the assay with Staphylococcus aureus [5], 32 µg/mL (≈ 75.4 µM); with Staphylococcus aureus [6], 512 µg/mL (≈ 1210 µM). Moreover, the MIC with Staphylococcus aureus [7] is 16 µg/mL (≈ 37.7 µM); with Staphylococcus aureus [8] it was 16 µg/mL (≈ 37.7 µM); with Staphylococcus aureus [9], 64 µg/mL (≈ 151 µM); with Staphylococcus aureus [10], 2 µg/mL (≈ 4.71 µM); against Staphylococcus aureus [11], 8 µg/mL (≈ 18.9 µM); with Staphylococcus aureus [12], 16 µg/mL (≈ 37.7 µM). The MIC against Staphylococcus aureus [13] was 16 µg/mL (≈ 37.7 µM); against Staphylococcus aureus [14], 8 µg/mL (≈ 18.9 µM); against Staphylococcus aureus [15], 16 µg/mL (≈ 37.7 µM); with Staphylococcus aureus [16], 256 µg/mL (≈ 603 µM); against Staphylococcus aureus [17], 256 µg/mL (≈ 603 µM); against Staphylococcus aureus [18], 2 µg/mL (≈ 4.71 µM). For the same compound, the MIC was determined as 256 µg/mL (≈ 603 µM) in the assay on Staphylococcus aureus [19]; 32 µg/mL (≈ 75.4 µM) with Staphylococcus aureus [20]; 1020 µg/mL (≈ 2410 µM) against Staphylococcus aureus [22]; 1020 µg/mL (≈ 2410 µM) in the assay with Staphylococcus aureus [23]; 512 µg/mL (≈ 1210 µM) with Staphylococcus aureus [24]; 16 µg/mL (≈ 37.7 µM) in the assay on Staphylococcus aureus [25]. For the same compound, the minimum inhibitory concentration (MIC) with Staphylococcus aureus [26] was found to be 512 µg/mL (≈ 1210 µM); against Staphylococcus aureus [28], 8 µg/mL (≈ 18.9 µM); in the assay with Staphylococcus aureus [29], 1020 µg/mL (≈ 2410 µM); in the assay on Staphylococcus aureus [30], 1020 µg/mL (≈ 2410 µM). Further, in the assay on Staphylococcus aureus [21], the result was inactive. Moreover, the Activity in the assay on Staphylococcus aureus [27] was 70%.

For `CCCCCCCCCNc1ccc(F)c(C(N)=O)c1F.Cl`, in the assay with Staphylococcus aureus [31], the Activity worked out at 33%.
